This note sets out measurements from ChEMBL document CHEMBL4052816, “Development of Clickable Monophosphoryl Lipid A Derivatives toward Semisynthetic Conjugates with Tumor-Associated Carbohydrate Antigens” (J Med Chem, 2017).

Activity calls are given as the source filed them. The rule behind the calls is not given here.

For data set [1], the system named is THP-1. The data set can be described thus: Immunostimulatory activity in human THP1 cells assessed as increase in TNF-alpha production at 20 ug/ml after 6 to 72 hrs by immunoassay. It counts as functional, cell-based. A digest of the protocol: (§1)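 THP-1 cells (0.5 × 10^6/well) were grown in RPMI/10% FBS for 24 h, then given fresh medium containing compound at 20 μg/mL for 6, 24, 48 and 72 h. Cell-free supernatants were assayed for IL-8 and IL-6 by ELISA, and for IL-10, IFN-γ and TNF-α by a human Th1/Th2 multiplex bead immunoassay. Results were pooled from three independent experiments, means ± SD.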

In data set [2] the test system is BMDM. Kind of data set: Immunostimulatory activity in C57BL/6 mouse BMDM assessed as increase in IL-2 production at 20 ug/ml after 6 to 72 hrs by immunoassay. It counts as functional, cell-based. In short, it runs like this:
(§2)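 Bone marrow macrophages from wild-type C57BL/6 mice (0.5 × 10^6/well) were grown for 24 h, then given fresh medium containing compound at 20 μg/mL for 6, 24, 48 and 72 h. Three independent experiments were run, means ± SD.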

Data set [3] has as its system BMDM. The data set can be described thus: Immunostimulatory activity in C57BL/6 mouse BMDM assessed as increase in IL-6 production at 20 ug/ml after 6 to 72 hrs by ELISA. Format: functional, cell-based. A digest of the protocol:
as §2
A general note: In an ELISA, binding on a coated surface is turned into a signal by an enzyme label.

The subject of data set [4] is BMDM. Kind of data set: Immunostimulatory activity in C57BL/6 mouse BMDM assessed as increase in IL-5 production at 20 ug/ml after 6 to 72 hrs by immunoassay. Format: functional, cell-based. In short, it runs like this:
as §2

In data set [5] the test system is THP-1. Kind of data set: Cytotoxicity against human THP1 cells assessed as decrease in cell viability at 0.1 to 20 ug/ml after 6 to 48 hrs by SRB assay. It counts as cell-based. A digest of the protocol: (§3)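 THP-1 cells and C57BL/6 wild-type bone marrow-derived macrophages were kept in RPMI with 10% FBS, penicillin and streptomycin at 37 °C and 5% CO2. BMDM medium also contained gentamycin. Cells were exposed to compound at 20, 10, 1 and 0.1 μg/mL, and viability was read with a colorimetric assay.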
On the technique in general: The SRB assay estimates cell density from bound dye.

Data set [6] relates to THP-1. The data set can be described thus: Immunostimulatory activity in human THP1 cells assessed as increase in IFN-gamma production at 20 ug/ml after 6 to 72 hrs by immunoassay. It counts as functional, cell-based. In short, it runs like this:
as §1

For data set [7], the system named is BMDM. The data set can be described thus: Immunostimulatory activity in C57BL/6 mouse BMDM assessed as increase in CD80 production at 20 ug/ml after 6 to 72 hrs by flow cytometric method. Format: functional, cell-based. In short, it runs like this: (§4)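 C57BL/6 BMDM (0.5 × 10^6/well) were stimulated with compound at 20 μg/mL for 6, 24, 48 and 72 h. Cells were then stained with phycoerythrin-conjugated anti-CD40, anti-CD80 or anti-CD86, plus allophycocyanin-conjugated anti-MHC class II. Isotype antibodies set nonspecific binding, and cells were analysed by flow cytometry. Three independent experiments were run.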

Data set [8] concerns BMDM. The data set can be described thus: Immunostimulatory activity in C57BL/6 mouse BMDM assessed as increase in MHC-class 2 production at 20 ug/ml after 6 to 72 hrs by flow cytometric method. It counts as functional, cell-based. A digest of the protocol: as §4
On the technique in general: A flow cytometer gives signals particle by particle.

Data set [9] deals with BMDM. The data set can be described thus: Immunostimulatory activity in C57BL/6 mouse BMDM assessed as increase in GM-CSF production at 20 ug/ml after 6 to 72 hrs by immunoassay. Format: functional, cell-based. In short, it runs like this: as §2
The test system of data set [10] is BMDM. The data set can be described thus: Immunostimulatory activity in C57BL/6 mouse BMDM assessed as increase in CD86 production at 20 ug/ml after 6 to 72 hrs by flow cytometric method. Format: functional, cell-based. In short, it runs like this:
as §4

Data set [11] deals with BMDM. The data set can be described thus: Immunostimulatory activity in C57BL/6 mouse BMDM assessed as increase in IL-12 production at 20 ug/ml after 6 to 72 hrs by immunoassay. It counts as functional, cell-based. A digest of the protocol: as §2
A short description of data set [12]: Cytotoxicity against C57BL/6 mouse BMDM assessed as decrease in cell viability at 20 ug/ml after 6 to 48 hrs by SRB assay. It counts as cell-based. A digest of the protocol:
as §3

Data set [13] deals with THP-1. The data set can be described thus: Immunostimulatory activity in human THP1 cells assessed as increase in IL-6 production at 20 ug/ml after 6 to 72 hrs by ELISA. Format: functional, cell-based. A digest of the protocol: as §1
In data set [14] the test system is BMDM. Kind of data set: Immunostimulatory activity in C57BL/6 mouse BMDM assessed as increase in IL-4 production at 20 ug/ml after 6 to 72 hrs by immunoassay. It counts as functional, cell-based. In short, it runs like this:
as §2

For data set [15], the system named is THP-1. The data set can be described thus: Immunostimulatory activity in human THP1 cells assessed as increase in IL-10 production at 20 ug/ml after 6 to 72 hrs by immunoassay. Format: functional, cell-based. A digest of the protocol: as §1
For data set [16], the system named is BMDM. The data set can be described thus: Immunostimulatory activity in C57BL/6 mouse BMDM assessed as increase in IFN-gamma production at 20 ug/ml after 6 to 72 hrs by immunoassay. It counts as functional, cell-based. In short, it runs like this:
as §2

Data set [17] relates to BMDM. The data set can be described thus: Immunostimulatory activity in C57BL/6 mouse BMDM assessed as increase in IL-10 production at 20 ug/ml after 6 to 72 hrs by immunoassay. Format: functional, cell-based. In short, it runs like this: as §2
The subject of data set [18] is BMDM. The data set can be described thus: Immunostimulatory activity in C57BL/6 mouse BMDM assessed as increase in CD40 production at 20 ug/ml after 6 to 72 hrs by flow cytometric method. Format: functional, cell-based. A digest of the protocol: as §4
Data set [19] concerns THP-1. The data set can be described thus: Immunostimulatory activity in human THP1 cells assessed as increase in IL-8 production at 20 ug/ml after 6 to 72 hrs by ELISA. It counts as functional, cell-based. In short, it runs like this: as §1

For the compound `C=CCCCNC(=O)[C@H]1O[C@@H](OC[C@H]2OC(O)[C@H](NC(=O)C[C@H](O)CCCCCCCCCCC)[C@@H](OC(=O)C[C@H](O)CCCCCCCCCCC)[C@@H]2O)[C@H](NC(=O)C[C@@H](CCCCCCCCCCC)OC(=O)CCCCCCCCCCC)[C@@H](OC(=O)C[C@@H](CCCCCCCCCCC)OC(=O)CCCCCCCCCCCCC)[C@@H]1OP(=O)(O)O` (some centres undefined), the result in the data set with THP-1 [1], in the data set on BMDM [3], in the data set on THP-1 [6], in the data set on THP-1 [13], in the data set with THP-1 [15] and in the data set with THP-1 [19] was Active. In addition, the result in the data set with BMDM [2], with BMDM [4], in the data set on BMDM [7], in the data set on BMDM [8], in the data set on BMDM [9] and in the data set with BMDM [10] was inactive. The result in the data set with BMDM [11], in the data set on BMDM [14], with BMDM [16], in the data set on BMDM [17] and with BMDM [18] was inactive. For the same compound, the Activity result with THP-1 [5] is “Non-Toxic”; in data set [12], “Toxic”.
